Laboratory results reported in article PMC6166782 (Science signaling, 2018).
Read-outs that look alike come from different tables or passages of the source. Each block holds one compound with its values, some of them ahead of it.

What was measured:
pHsp72 [1] = target: T1, pHsp72 (Homo sapiens, UniProt P0DMV8, T66S); assay: Isothermal titration calorimetry, nucleotide binding to pHsp72; conditions: ITC; ratio of Kd
Target sequence in this assay (P0DMV8 2-641 T66S): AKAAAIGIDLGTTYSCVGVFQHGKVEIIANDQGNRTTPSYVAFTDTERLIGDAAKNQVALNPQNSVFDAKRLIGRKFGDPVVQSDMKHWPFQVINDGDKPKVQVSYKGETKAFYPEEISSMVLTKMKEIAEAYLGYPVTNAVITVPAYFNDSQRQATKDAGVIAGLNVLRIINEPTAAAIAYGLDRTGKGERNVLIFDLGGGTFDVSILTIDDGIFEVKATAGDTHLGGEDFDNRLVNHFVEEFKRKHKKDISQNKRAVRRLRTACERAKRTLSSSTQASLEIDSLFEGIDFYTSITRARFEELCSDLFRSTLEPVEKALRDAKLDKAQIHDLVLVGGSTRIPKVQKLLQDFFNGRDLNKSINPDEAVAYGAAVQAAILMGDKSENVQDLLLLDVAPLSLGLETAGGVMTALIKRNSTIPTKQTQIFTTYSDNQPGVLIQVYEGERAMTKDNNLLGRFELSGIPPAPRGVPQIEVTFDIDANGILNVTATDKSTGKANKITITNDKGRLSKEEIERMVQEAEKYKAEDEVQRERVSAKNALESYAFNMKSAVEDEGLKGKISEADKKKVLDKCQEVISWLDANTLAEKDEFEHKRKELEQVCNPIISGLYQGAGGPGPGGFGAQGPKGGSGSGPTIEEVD

unphosphorylated Hsp72 [2] = target: T2, unphosphorylated Hsp72 (Homo sapiens, UniProt P0DMV8); assay: Kinetics of substrate peptide release, unphosphorylated Hsp72; format: biochemical; conditions: pH 7.5, read-out: koff, excess of unlabeled peptide (ADP state)
How it was run: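 Hsp72 (50 μM) preloaded at room temperature with F-NR in 125 μM ADP, Buffer A (25 mM Hepes-KOH pH 7.5, 150 mM KCl, 10 mM MgCl₂, 2 mM DTT). ADP state: 40 nM F-NR, >5 h, then chased with 150 μM unlabelled NR. ATP state: 20 nM F-NR, then 2 mM ATP plus 150 μM unlabelled peptide. FP read over time at 25°C; koff fitted. Mean ± SEM, four (ADP) or five (ATP) runs.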
Target sequence in this assay (P0DMV8 whole entry): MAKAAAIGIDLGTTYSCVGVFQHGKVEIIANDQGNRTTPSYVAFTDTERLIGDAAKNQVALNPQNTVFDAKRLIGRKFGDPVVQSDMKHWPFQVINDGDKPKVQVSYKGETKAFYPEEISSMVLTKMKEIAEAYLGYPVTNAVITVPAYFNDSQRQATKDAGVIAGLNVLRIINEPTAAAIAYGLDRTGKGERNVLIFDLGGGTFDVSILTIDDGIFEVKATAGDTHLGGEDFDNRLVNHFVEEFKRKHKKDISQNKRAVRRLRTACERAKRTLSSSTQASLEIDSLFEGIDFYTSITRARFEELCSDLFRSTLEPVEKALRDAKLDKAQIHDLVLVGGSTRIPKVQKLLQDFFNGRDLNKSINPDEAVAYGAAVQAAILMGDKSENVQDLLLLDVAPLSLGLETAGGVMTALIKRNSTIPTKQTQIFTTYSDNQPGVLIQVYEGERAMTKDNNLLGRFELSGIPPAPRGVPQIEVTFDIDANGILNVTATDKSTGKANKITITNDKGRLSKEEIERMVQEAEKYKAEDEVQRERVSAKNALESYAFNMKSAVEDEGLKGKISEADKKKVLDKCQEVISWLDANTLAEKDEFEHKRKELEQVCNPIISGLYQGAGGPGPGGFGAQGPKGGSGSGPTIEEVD

unphosphorylated Hsp72 [3] = target: T2, unphosphorylated Hsp72; assay: Peptide release kinetics in the presence of Hsp110, unphosphorylated Hsp72; format: biochemical; conditions: read-out: koff, ATP, excess of unlabeled peptide, Hsp110
How it was run: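 Unphosphorylated Hsp72 (50 μM) equilibrated for several hours at room temperature with 20 nM F-NR and 125 μM ADP in Buffer A (pH 7.5, 150 mM KCl, 10 mM MgCl₂). Release triggered by 2 mM ATP (final) with 150 μM unlabelled peptide and 125 μM His-tagged, E. coli-expressed Hsp110. FP (ex 490/em 535 nm, 25°C) every 30 s for 4000 s; koff fitted. Mean ± SEM, six experiments.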
Target sequence in this assay (P0DMV8 whole entry): as above

pHsp72 [4] = target: T1, pHsp72; assay: Peptide release kinetics in the presence of Hsp110, pHsp72; format: biochemical; conditions: read-out: koff, ATP, excess of unlabeled peptide, Hsp110
How it was run: (§1)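 50 μM pS66 or unphosphorylated Hsp72 was equilibrated for several hours at room temperature with 20 nM F-NR and 125 μM ADP in Hepes–KOH pH 7.5 buffer (10 mM MgCl₂, 2 mM DTT). ATP was then added to 2 mM final, with 150 μM unlabelled peptide and 125 μM Hsp110. FP (ex 490/em 535 nm, 25°C) was read every 30 s for 4000 s. koff given as mean ± SEM of six experiments.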
Target sequence in this assay (P0DMV8 whole entry T66S): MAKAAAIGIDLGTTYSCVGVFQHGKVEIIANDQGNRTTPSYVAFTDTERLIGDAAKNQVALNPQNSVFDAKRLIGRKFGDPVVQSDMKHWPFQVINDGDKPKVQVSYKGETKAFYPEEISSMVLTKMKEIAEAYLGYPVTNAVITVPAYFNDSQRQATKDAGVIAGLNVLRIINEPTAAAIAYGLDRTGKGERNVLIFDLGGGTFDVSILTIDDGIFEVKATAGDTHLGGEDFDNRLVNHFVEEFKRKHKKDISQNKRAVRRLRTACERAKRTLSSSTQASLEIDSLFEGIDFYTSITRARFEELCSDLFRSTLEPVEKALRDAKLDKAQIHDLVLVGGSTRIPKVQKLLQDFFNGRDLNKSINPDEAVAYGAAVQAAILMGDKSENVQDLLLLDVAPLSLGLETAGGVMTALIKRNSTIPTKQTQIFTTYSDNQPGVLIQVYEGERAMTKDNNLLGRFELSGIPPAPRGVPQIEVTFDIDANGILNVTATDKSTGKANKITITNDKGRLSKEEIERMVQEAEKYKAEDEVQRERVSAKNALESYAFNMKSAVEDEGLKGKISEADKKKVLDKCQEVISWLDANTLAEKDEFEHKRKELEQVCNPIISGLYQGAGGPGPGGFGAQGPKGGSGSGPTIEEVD

pHsp72 [5] = target: T1, pHsp72; assay: Kinetics of substrate peptide release, pHsp72; format: biochemical; conditions: pH 7.5, read-out: koff, excess of unlabeled peptide (ADP state)
How it was run: (§2)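 50 μM Hsp72 (pS66 or unphosphorylated) was pre-equilibrated at room temperature with F-NR and 125 μM ADP in Hepes–KOH pH 7.5 buffer with 10 mM MgCl₂. ADP state: 40 nM F-NR for over 5 h, then 150 μM unlabelled NR. ATP state: 20 nM F-NR, then 2 mM ATP plus 150 μM unlabelled peptide, read every 30 s for 4000 s (mean ± SEM, five assays). FP at 25°C; koff was fitted.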
Target sequence in this assay (P0DMV8 whole entry T66S): as above

unphosphorylated Hsp72 [6] = target: T2, unphosphorylated Hsp72; assay: Fluorescence polarization peptide binding, unphosphorylated Hsp72
How it was run: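 Unphosphorylated Hsp72 serially diluted in Buffer A (pH 7.5, 10 mM MgCl₂). ADP state: 125 μM ADP plus 20 nM F-NR, several hours at room temperature to equilibrium. ATP state: 2 mM ATP for 2 min, then 20 nM F-NR, read after 10 min. FP at 25°C, ex 490/em 535 nm. Kd from one-site nonlinear fit; ATP Kd divided by ADP Kd.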
Target sequence in this assay (P0DMV8 whole entry): as the sequence (P0DMV8 whole entry) above

unphosphorylated Hsp72 [7] = target: T2, unphosphorylated Hsp72; assay: ATP mediated substrate release assay, unphosphorylated Hsp72; format: biochemical; conditions: 100 μM VER-155008, 2 mM ATP; Fig. S7, C to E
How it was run: (§3)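 Full-length Hsp72 (unphosphorylated, or pSer66 genetically encoded in E. coli) at 50 μM was equilibrated at room temperature for several hours with 20 nM F-NR or F-ALLQ peptide and 125 μM ADP in Buffer A (Hepes-KOH pH 7.5, 10 mM MgCl₂, 2 mM DTT). ATP was added to 2 mM final, with 100 μM VER-155008 included. FP (ex 490/em 535 nm, 25°C) was read before ATP, then every 30 s for 4000 s.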
Target sequence in this assay (P0DMV8 2-641): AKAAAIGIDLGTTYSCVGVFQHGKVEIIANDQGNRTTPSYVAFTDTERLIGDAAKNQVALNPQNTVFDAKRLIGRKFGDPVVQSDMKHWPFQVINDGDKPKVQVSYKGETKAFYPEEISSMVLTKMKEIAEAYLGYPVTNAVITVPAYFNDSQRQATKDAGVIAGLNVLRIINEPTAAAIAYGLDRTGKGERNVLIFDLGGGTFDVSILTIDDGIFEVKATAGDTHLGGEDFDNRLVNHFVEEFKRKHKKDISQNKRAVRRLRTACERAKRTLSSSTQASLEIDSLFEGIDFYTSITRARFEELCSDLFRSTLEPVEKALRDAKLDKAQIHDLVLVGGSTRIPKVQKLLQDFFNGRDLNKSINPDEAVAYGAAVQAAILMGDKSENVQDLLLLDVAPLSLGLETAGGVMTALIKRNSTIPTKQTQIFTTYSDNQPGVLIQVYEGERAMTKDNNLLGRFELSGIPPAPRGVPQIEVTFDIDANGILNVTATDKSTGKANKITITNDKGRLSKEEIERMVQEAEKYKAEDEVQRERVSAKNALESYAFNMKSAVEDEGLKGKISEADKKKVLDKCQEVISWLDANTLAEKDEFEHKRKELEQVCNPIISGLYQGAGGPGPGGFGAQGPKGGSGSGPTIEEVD

spindle assembly = conditions: ref [9]; cited from earlier work
pHsp72 [8] = target: T1, pHsp72; assay: ATP mediated substrate release assay, pHsp72; format: biochemical; conditions: 100 μM VER-155008, 2 mM ATP; Fig. S7, C to E; protein form not given
How it was run: as §3
Target sequence in this assay (P0DMV8 2-641 T66S): as the sequence (P0DMV8 2-641 T66S) above

[9] = target: fluorescein-labeled NR peptide (F-NR); assay: fluorescence polarisation
[10] = target: fluorescein-labeled NR peptide (F-NR); assay: fluorescence polarisation; remark: listed apart in the source
mitotic spindle = conditions: ref [9]; cited from earlier work
[11] = test system: spindle poles, HeLa cells; assay: FRAP of GFP-Hsp72 at spindle poles; format: cell-based; conditions: one spindle pole bleached; average of 4-5 cells from 2 experiments
pHsp72 [12] = assay: Peptide release kinetics in the presence of Hsp110, pHsp72; format: biochemical; conditions: ATP, Hsp110 and unlabeled substrate peptide
How it was run: as §1

pHsp72 [13] = assay: Kinetics of substrate peptide release, pHsp72; format: biochemical
How it was run: as §2

Sequence of Heat shock protein 72 (Hsp72), unphosphorylated, full-length (P0DMV8 whole entry): as the sequence (P0DMV8 whole entry) above

Compound: Heat shock protein 72 (Hsp72), unphosphorylated, full-length (from UniProt P0DMV8 1-641) (natural protein)
Kd [9]: 3.95 µM
Kd [10]: 157 µM

Compound: T66A
localization to the spindle (mitotic spindle): did not localize to the spindle
effect on spindle assembly (spindle assembly): causes defects in spindle assembly

Compound: T66E
FRAP recovery [11]: very little recovery
effect on spindle assembly (spindle assembly): can rescue the defects in spindle assembly due to NEK6 depletion

Compound: pHsp72: full-length Hsp72 with incorporation of pSer^66
fold slower peptide release rate, pHsp72 vs Hsp72, in presence of Hsp110 (pHsp72 [12]): ~ 2.7 fold
times slower peptide release rate, pHsp72 vs unphosphorylated (pHsp72 [13]; ADP state): ~ 1.5 times
times slower peptide release rate, pHsp72 vs unphosphorylated (pHsp72 [13]; ATP state): ~ 8 times

Compound: pSer^66-Hsp72 (pHsp72), full-length, with genetically encoded phosphoserine at position 66 (from UniProt P0DMV8 1-641) (natural protein)
Kd [10]: 27.6 µM

The next lines start with results.

fold tighter nucleotide binding, pHsp72 vs unphosphorylated Hsp72 (pHsp72 [1]): ten times more tightly
Compound: Nc1ncnc2c1ncn2[C@@H]1O[C@H](COP(=O)(O)OP(=O)(O)O)[C@@H](O)[C@H]1O [ADP, adenosine diphosphate]

fold tighter nucleotide binding, pHsp72 vs unphosphorylated Hsp72 (pHsp72 [1]): 3.6 fold
Compound: Nc1ncnc2c1ncn2[C@@H]1O[C@H](COP(=O)(O)OP(=O)(O)NP(=O)(O)O)[C@@H](O)[C@H]1O [AMP-PNP, adenylyl-imidodiphosphate]

fold tighter nucleotide binding, pHsp72 vs unphosphorylated Hsp72 (pHsp72 [1]): twice as tightly
Compound: Nc1ncnc2c1ncn2[C@@H]1O[C@H](COP(=O)(O)OP(=O)(O)OP(=O)(O)O)[C@@H](O)[C@H]1O [ATP, adenosine triphosphate]

koff (unphosphorylated Hsp72 [2]): 0.00123 ± 4e-05 s⁻¹
koff (unphosphorylated Hsp72 [3]): 0.0673 ± 0.0077 s⁻¹
koff (pHsp72 [4]): 0.0252 ± 0.0017 s⁻¹
koff (pHsp72 [5]): 0.00079 ± 3e-05 s⁻¹
factor by which ATP weakened peptide interaction vs ADP (unphosphorylated Hsp72 [6]; unphosphorylated Hsp72, ATP vs ADP, ratio of Kd): 40
Compound: CC(C)C[C@H](NC(=O)[C@H](CCCNC(=N)N)NC(=O)[C@H](CC(N)=O)NC(=O)c1ccc2c(c1)C(=O)OC21c2ccc(O)cc2Oc2cc(O)ccc21)C(=O)N[C@@H](CC(C)C)C(=O)N[C@@H](CC(C)C)C(=O)N[C@H](C(=O)NCC(=O)O)[C@@H](C)O [F-NR]

fold reduction of ATP substrate release rate (unphosphorylated Hsp72 [7]): ~ 8.6 fold
increase of ATP-mediated rate of release of substrate peptide (pHsp72 [8]): ~ 2.6
Compound: N#Cc1ccc(COC[C@H]2O[C@@H](n3c(NCc4ccc(Cl)c(Cl)c4)nc4c(N)ncnc43)[C@H](O)[C@@H]2O)cc1 [VER-155008]
effect on spindle assembly (spindle assembly): disrupted spindle assembly
effect on binding of peptide substrate (unphosphorylated Hsp72 [6]; 100 μM VER-155008, DMSO control, Fig. S7, form of Hsp72 not stated): did not affect the binding of peptide substrate
